Measurements published in paper PMC6147567 (Molecules : A Journal of Synthetic Chemistry and Natural …, 2005).

Key:
[1] = target: xanthine oxidase (Xox) from buttermilk (Bos taurus, UniProt P80457); assay: Inhibition of xanthine oxidase, hypoxanthine oxidation test; type: biochemical; conditions: for inhibition of Xox (in words): Xox from buttermilk
In short: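 Buttermilk enzyme assayed by hypoxanthine oxidation at 48–150 μM substrate in 50 mM phosphate, pH 7.0, 25 °C. Product formation was followed at 300 nm in a thermostatted spectrophotometer. Inhibitor concentrations were set spectrophotometrically from absorption data and reached up to ~300 μM. IC50 was obtained at more than one hypoxanthine level, and 'no inhibition' means none detected up to 300 μM.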

xanthine oxidase (Xox) = conditions: cited from earlier work
[2] = target: T1, rabbit muscle guanine deaminase (GDA) (Oryctolagus cuniculus, UniProt G1T386); assay: Guanine deaminase assay with 8-azaguanine as substrate; type: biochemical; conditions: concentrations up to 150 μM, 50 mM phosphate pH 6.1, 25 °C
T1 sequence (G1T386 1-454): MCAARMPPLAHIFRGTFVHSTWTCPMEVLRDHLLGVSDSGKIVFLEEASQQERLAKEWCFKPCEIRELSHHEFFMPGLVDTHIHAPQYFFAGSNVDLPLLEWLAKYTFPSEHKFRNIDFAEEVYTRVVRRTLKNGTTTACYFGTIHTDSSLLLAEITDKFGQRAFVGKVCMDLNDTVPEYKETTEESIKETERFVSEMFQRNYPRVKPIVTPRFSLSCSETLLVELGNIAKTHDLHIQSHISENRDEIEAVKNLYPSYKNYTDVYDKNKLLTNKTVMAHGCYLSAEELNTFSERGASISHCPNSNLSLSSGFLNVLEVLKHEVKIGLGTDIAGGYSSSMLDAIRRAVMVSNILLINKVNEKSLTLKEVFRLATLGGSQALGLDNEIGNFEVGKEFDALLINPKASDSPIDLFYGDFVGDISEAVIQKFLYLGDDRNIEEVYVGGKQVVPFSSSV
In short: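 Commercial guanine deaminase, assayed at pH 6.1 with ~50 μM 8-azaguanine as substrate. Reaction followed at 265 nm in a thermostatted UV spectrophotometer; default temperature for the work was 25 °C. Test compound concentrations were determined spectrophotometrically from absorption data and ranged up to ~300 μM.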

Chain of xanthine oxidase (Xox) from buttermilk (P80457 whole entry): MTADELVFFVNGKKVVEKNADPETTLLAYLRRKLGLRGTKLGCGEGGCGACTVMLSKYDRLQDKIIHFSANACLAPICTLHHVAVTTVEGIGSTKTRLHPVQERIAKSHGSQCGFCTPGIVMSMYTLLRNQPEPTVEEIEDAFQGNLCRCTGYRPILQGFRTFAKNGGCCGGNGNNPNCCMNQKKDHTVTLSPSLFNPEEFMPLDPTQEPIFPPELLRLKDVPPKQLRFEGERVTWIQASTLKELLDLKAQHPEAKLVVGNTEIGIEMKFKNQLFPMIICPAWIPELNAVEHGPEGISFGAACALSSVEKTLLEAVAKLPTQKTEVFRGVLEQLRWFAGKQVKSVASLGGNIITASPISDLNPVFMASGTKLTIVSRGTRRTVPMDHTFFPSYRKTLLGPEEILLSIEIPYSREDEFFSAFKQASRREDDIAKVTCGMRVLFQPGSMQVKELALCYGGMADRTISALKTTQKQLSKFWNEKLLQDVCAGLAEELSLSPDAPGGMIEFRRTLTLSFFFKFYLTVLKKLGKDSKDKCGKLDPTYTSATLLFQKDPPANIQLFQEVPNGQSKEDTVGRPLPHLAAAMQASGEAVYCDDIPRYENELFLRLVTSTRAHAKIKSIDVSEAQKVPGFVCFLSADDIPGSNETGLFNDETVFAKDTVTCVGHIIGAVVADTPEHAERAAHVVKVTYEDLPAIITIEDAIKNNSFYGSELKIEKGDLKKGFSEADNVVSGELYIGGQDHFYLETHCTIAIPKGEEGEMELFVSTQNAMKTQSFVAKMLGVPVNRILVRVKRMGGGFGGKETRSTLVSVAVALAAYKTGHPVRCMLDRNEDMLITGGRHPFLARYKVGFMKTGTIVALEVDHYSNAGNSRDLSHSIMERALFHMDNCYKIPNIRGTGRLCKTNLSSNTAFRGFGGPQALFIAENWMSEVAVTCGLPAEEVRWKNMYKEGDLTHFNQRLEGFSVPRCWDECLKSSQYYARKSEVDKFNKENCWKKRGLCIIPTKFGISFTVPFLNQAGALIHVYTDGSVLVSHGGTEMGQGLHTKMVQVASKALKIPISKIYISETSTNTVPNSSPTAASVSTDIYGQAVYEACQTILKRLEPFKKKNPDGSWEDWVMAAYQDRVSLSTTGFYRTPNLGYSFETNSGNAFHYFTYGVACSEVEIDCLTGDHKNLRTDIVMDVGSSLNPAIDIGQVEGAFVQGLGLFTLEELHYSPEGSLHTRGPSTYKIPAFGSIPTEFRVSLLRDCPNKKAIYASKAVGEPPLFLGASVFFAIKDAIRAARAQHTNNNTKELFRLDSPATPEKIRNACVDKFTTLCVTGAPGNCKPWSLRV

| Structure (SMILES) | inhibition of Xox (in words) [1] | IC50 [1] [µM] | further results |
| --- | --- | --- | --- |
| CSc1nnc2[nH]nc(C)c2n1 [Compound 1, 3-Methyl-5-methylsulfanyl-1H-pyrazolo[4,3-e][1,2,4]triazine] | moderate inhibitory activity | ~300 | inhibition of Xox (in words) ([1]; listed as S-methyl derivative): detectable inhibition |
| Cc1nn(C)c2nncnc12 [Compound 8, 1,3-dimethyl-1H-pyrazolo[4,3-e][1,2,4]triazine] | – | > 300 | – |
| Oc1ncnc2[nH]ncc12 [allopurinol] | – | – | inhibition of xanthine oxidase (in words) (xanthine oxidase (Xox)): strong inhibitors |

Continued, in another order:

| inhibition of Xox (in words) [1] | IC50 [1] [µM] | Structure (SMILES) | further results |
| --- | --- | --- | --- |
| Only weak inhibition | – | Cc1n[nH]c2nncnc12 [Compound 7, 3-Methyl-1H-pyrazolo[4,3-e][1,2,4]triazine] | inhibition of Xox (in words) ([1]; listed as 3-methyl-7-azapyrazolo[4,3-d]pyrimidine): detectable inhibition |
| – | > 300 | Cc1n[nH]c2nnc(N)nc12 [Compound 4, 5-Amino-3-methyl-1H-pyrazolo[4,3-e][1,2,4]triazine] | activity as a substrate of GDA [2]: did not show any activity; activity as an inhibitor of GDA [2]: did not show any activity |
